Reference: ChEMBL document CHEMBL5338774, “Quinazoline-2-Carboxamides as Selective PET Radiotracers for Matrix Metalloproteinase-13 Imaging in Atherosclerosis” (J Med Chem, 2023)

Key:
[1] = Tmax in western atherogenic diet fed ApoE-/- mouse blood at […], iv administered as bolus injection measured for 60 mins by PET analysis; assay type: ADME, organism-based; details: in vivo, 1 h
Summary of the method: (§1)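 A 10 min transmission scan preceded tail-vein IV bolus of radiotracer (~7.5 MBq, over 30 s) in diet-fed ApoE-/- mice. Dynamic whole-body PET ran for 60 min (4×15 s, 4×1 min, 11×5 min frames), corrected for attenuation and scatter, 3D-OSEM/MAP reconstruction. Volumetric organ ROIs gave %ID·cc⁻¹ time-activity curves; n = 2 per group.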

[2] = Stability of compound in 10% EtOH/saline assessed as compound degradation measured upto 75 mins by analytical radio-HPLC analysis; assay type: physicochemical; details: buffer, 1.25 h
Summary of the method: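 Radiotracer formulated in 10% EtOH/0.9% saline was held at room temperature up to 75 min. Samples were analysed by analytical radio-HPLC (C18, 0.1 M ammonium formate/ACN gradient, 1 mL·min⁻¹).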

[3] = Octanol/PBS distribution coefficient, logD of compound at pH 7.4 incubated for 10 mins under shaking condition by gamma counter analysis; assay type: physicochemical
Summary of the method: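 Radiotracer partitioning between 1-octanol and 1× PBS at pH 7.4. Mean ± standard error of two independent experiments, each in quadruplicate.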

[4] = Drug distribution in western atherogenic diet fed ApoE-/- mouse myocardium assessed as myocardial retention at […], iv administered as bolus injection measured for 60 mins by PET analysis; assay type: ADME, organism-based; details: in vivo, 1 h; summary of the method: as §1
[5] = Drug distribution in western atherogenic diet fed ApoE-/- mouse liver at […], iv administered as bolus injection measured for 60 mins by PET analysis; assay type: ADME, organism-based; details: in vivo, 1 h; summary of the method: as §1
[6] = Drug distribution in western atherogenic diet fed ApoE-/- mouse kidney at […], iv administered as bolus injection measured for 60 mins by PET analysis; assay type: ADME, organism-based; details: in vivo, 1 h; summary of the method: as §1
[7] = Drug excretion in western atherogenic diet fed ApoE-/- mouse urine at […], iv administered as bolus injection measured for 60 mins by PET analysis; assay type: ADME, organism-based; details: in vivo, 1 h; summary of the method: as §1
[8] = Drug distribution in western atherogenic diet fed ApoE-/- mouse blood assessed as compound remaining at […], iv administered as bolus injection measured for 30 mins by gamma counter analysis; assay type: ADME, organism-based; details: in vivo, 0.5 h
Summary of the method: (§2)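 Diet-fed male ApoE-/- mice (39 ± 5 g, n = 4-6) under 2% isoflurane received radiotracer (~7.5 MBq, 100-200 µL) IV by tail-vein bolus over 30 s. After 30 min, blood was taken by cardiac puncture, then PBS/formalin perfusion and organ dissection. Uptake is decay-corrected %ID normalized to tissue mass (%ID/g).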

[9] = Drug distribution in western atherogenic diet fed ApoE-/- mouse blood assessed as compound remaining at 14 to 16 MBq, iv administered as bolus injection measured for 150 mins by gamma counter analysis; assay type: ADME, organism-based; details: in vivo, 2.5 h, dose 14-16 MBq
[10] = Drug distribution in western atherogenic diet fed ApoE-/- mouse myocardium assessed as compound remaining at […], iv administered as bolus injection measured for 30 mins by gamma counter analysis; assay type: ADME, organism-based; details: in vivo, 0.5 h; summary of the method: as §2
[11] = Drug distribution in western atherogenic diet fed ApoE-/- mouse liver at […], iv administered as bolus injection measured for 30 mins by gamma counter analysis; assay type: ADME, organism-based; details: in vivo, 0.5 h; summary of the method: as §2
[12] = Drug distribution in western atherogenic diet fed ApoE-/- mouse bone at […], iv administered as bolus injection measured for 30 mins by gamma counter analysis; assay type: ADME, organism-based, Bone element; details: in vivo, 0.5 h; summary of the method: as §2
[13] = Drug distribution in western atherogenic diet fed ApoE-/- mouse brain at […], iv administered as bolus injection measured for 30 mins by gamma counter analysis; assay type: ADME, organism-based; details: in vivo, 0.5 h; summary of the method: as §2
[14] = Drug distribution in western atherogenic diet fed ApoE-/- mouse fat tissue at […], iv administered as bolus injection measured for 30 mins by gamma counter analysis; assay type: ADME, organism-based, Adipose tissue; details: in vivo, 0.5 h; summary of the method: as §2
[15] = Drug distribution in western atherogenic diet fed ApoE-/- mouse lung at […], iv administered as bolus injection measured for 30 mins by gamma counter analysis; assay type: ADME, organism-based; details: in vivo, 0.5 h; summary of the method: as §2
[16] = Drug distribution in western atherogenic diet fed ApoE-/- mouse muscle tissue at […], iv administered as bolus injection measured for 30 mins by gamma counter analysis; assay type: ADME, organism-based; details: in vivo, 0.5 h; summary of the method: as §2
[17] = Drug distribution in western atherogenic diet fed ApoE-/- mouse spleen at […], iv administered as bolus injection measured for 30 mins by gamma counter analysis; assay type: ADME, organism-based; details: in vivo, 0.5 h; summary of the method: as §2
[18] = Drug distribution in western atherogenic diet fed ApoE-/- mouse stomach at […], iv administered as bolus injection measured for 30 mins by gamma counter analysis; assay type: ADME, organism-based; details: in vivo, 0.5 h; summary of the method: as §2
[19] = Drug distribution in western atherogenic diet fed ApoE-/- mouse pancreas at […], iv administered as bolus injection measured for 30 mins by gamma counter analysis; assay type: ADME, organism-based; details: in vivo, 0.5 h; summary of the method: as §2
[20] = (§3) Stability in western atherogenic diet fed ApoE-/- mouse plasma assessed as intact compound level at ~75 MBq, iv administered as bolus injection and measured after 30 mins by gamma counter analysis; assay type: ADME, organism-based; details: read-out: Stability
Summary of the method: (§4)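 Blood was drawn by cardiac puncture into K₂EDTA tubes 30 min after IV radiotracer in diet-fed ApoE-/- mice. Optional IV pretreatment 15 min before: unlabelled analogue 2.5 mg/kg or WAY170523 7.5 mg/kg. Pooled protein-free plasma was spiked with standard and run on radio-HPLC (C18, ammonium formate/ACN). Fractions were collected each minute and gamma-counted to give the parent fraction.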

[21] = as §3, with “injection pretreated with 6-fluoro-N-(4-fluoro-3-methylphenyl)methyl)-5-(2-fluoroethoxy)-4-oxo-3,4-dihydroquinazoline-2-carboxamide followed by tracer addition” for “injection”; assay type: ADME, organism-based; details: read-out: Stability; summary of the method: as §4
[22] = as §3, with “injection pretreated with N-(2-(4-(N-benzyl-N-(2-(hydroxycarbamoyl)-4,6-dimethylphenyl)sulfamoyl)phenoxy)ethyl)benzofuran-2-carboxamide followed by tracer addition” for “injection”; assay type: ADME, organism-based; details: read-out: Stability; summary of the method: as §4
[23] = Drug distribution in western atherogenic diet fed ApoE-/- mouse aortic plaques at […], iv administered as bolus injection measured for 30 mins by Oil Red O staining based autoradiography; assay type: ADME, organism-based, Aorta; details: in vivo, 0.5 h
Summary of the method: (§5)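 Male ApoE-/- mice were fed a western atherogenic diet from 8 weeks of age for 13-16 weeks. Radiotracer (~7.5 MBq) was given IV by tail-vein bolus over 30 s. Blocking: unlabelled tracer analogue (2.5 mg/kg; DMA/propylene glycol/PEG400/water) or WAY170523 (7.5 mg/kg; DMSO/PEG400/water), both IV 15 min before. At 30 min, perfused aortae were exposed to a phosphor screen for 10 half-lives (%ID·mm⁻²), with ORO staining.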

[24] = (§6) Drug distribution in western atherogenic diet fed ApoE-/- mouse aortic plaques at […], iv administered as bolus injection pretreated with 6-fluoro-N-(4-fluoro-3-methylphenyl)methyl)-5-(2-fluoroethoxy)-4-oxo-3,4-dihydroquinazoline-2-carboxamide for 15 mins followed by tracer addition and measured after 30 mins by Oil Red O staining based autoradiography; assay type: ADME, organism-based, Aorta; details: in vivo, 0.5 h; summary of the method: as §5
[25] = (§7) Drug distribution in western atherogenic diet fed ApoE-/- mouse aortic plaques at […], iv administered as bolus injection pretreated with N-(2-(4-(N-benzyl-N-(2-(hydroxycarbamoyl)-4,6-dimethylphenyl)sulfamoyl)phenoxy)ethyl)benzofuran-2-carboxamide for 15 mins followed by tracer addition and measured after 30 mins by Oil Red O staining based autoradiography; assay type: ADME, organism-based, Aorta; details: in vivo, 0.5 h; summary of the method: as §5
[26] = as §6, with “plaques assessed as reduction in radioactivity” for “plaques”, “autoradiography relative to control” for “autoradiography”; assay type: ADME, organism-based, Aorta; set-up: scale not given: the % may be the effect or the level left; details: in vivo, 0.5 h; summary of the method: as §5
[27] = as §7, with “plaques assessed as reduction in radioactivity” for “plaques”, “autoradiography relative to control” for “autoradiography”; assay type: ADME, organism-based, Aorta; set-up: scale not given: the % may be the effect or the level left; details: in vivo, 0.5 h; summary of the method: as §5

Tmax [1]: 37.5 s
Stability [2]: Stable
logD at 10 min [3]: 3.09
Drug uptake [4]: < 0.5 %ID/cc
Drug uptake [5]: 6.43 %ID/cc
Drug uptake [6]: 4.42 %ID/cc
Drug excretion [7]: Active
Drug uptake [8]: 3.28 % ID/g
Drug uptake [9]: Active
Drug uptake [10]: ~ 1 % ID/g
Drug uptake [11]: 3.32 % ID/g
Drug uptake [12]: ~ 2 % ID/g
Drug uptake [13]: ~ 2 % ID/g
Drug uptake [14]: ~ 2 % ID/g
Drug uptake [15]: ~ 2 % ID/g
Drug uptake [16]: ~ 2 % ID/g
Drug uptake [17]: ~ 2 % ID/g
Drug uptake [18]: ~ 2 % ID/g
Drug uptake [19]: 2.14 % ID/g
remaining at 0.5 h [20]: 78%
remaining at 0.5 h [21]: 78%
remaining at 0.5 h [22]: 87%
Drug uptake [23]: 270 %ID.m^-2
Drug uptake [24]: 208.2 %ID.m^-2
Drug uptake [25]: 173.4 %ID.m^-2
Activity [26]: 23%
Activity [27]: 36%
SMILES: Cc1cc(CNC(=O)c2nc3ccc(F)c(OCC[18F])c3c(=O)[nH]2)ccc1F
